From ChEMBL document CHEMBL4043235, “Design, semisynthesis and potent cytotoxic activity of novel 10-fluorocamptothecin derivatives” (Bioorg Med Chem Lett, 2017)

Columns and labels:
Format in all cases: functional, cell-based
MCF7 = assay: Cytotoxicity against human MCF7 cells after 72 hrs by SRB assay; details: MCF7, 72 h
Summary of the method: (§1)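 Cells seeded at 3–5 × 10^3 per well in RPMI-1640 with 10% FBS holding various sample concentrations. Exposure 72 h. Attached cells fixed with cold 50% trichloroacetic acid for 30 min, then stained with 0.04% SRB for 30 min. Bound dye solubilized in 10 mM Tris-base, absorbance read at 515 nm. Three or more experiments; IC50 given as mean with standard deviation.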

A549 = assay: Cytotoxicity against human A549 cells after 72 hrs by SRB assay; details: A549, 72 h; summary of the method: as §1
KB = assay: Cytotoxicity against human KB cells after 72 hrs by SRB assay; summary of the method: as §1
MDA-MB-231 = assay: Cytotoxicity against human MDA-MB-231 cells after 72 hrs by SRB assay; details: MDA-MB-231, 72 h; summary of the method: as §1
[1] = Cytotoxicity against human KBVIN cells after 72 hrs by SRB assay; summary of the method: as §1

Row | SMILES | IC50 (MCF7) [nM] | IC50 (A549) [nM] | IC50 (KB) [nM] | IC50 (MDA-MB-231) [nM] | IC50 [1] [nM]
1 | CC[C@@]1(O)C(=O)OCc2c1cc1n(c2=O)Cc2cc3c(CN(C)C)c(O)ccc3nc2-1 [TOPOTECAN] | 666 | 112 | 102 | 773 | 
2 | CC[C@@]1(O)C(=O)OCc2c1cc1n(c2=O)Cc2cc3cc(F)ccc3nc2-1 | 431 | 58.6 | 185 | 579 | 2950
3 | CCc1c2c(nc3ccc(F)cc13)-c1cc3c(c(=O)n1C2)COC(=O)[C@]3(O)CC | 76.9 | 9.91 | 69.6 | 319 | 67
4 | CCc1c2c(nc3ccc(F)cc13)-c1cc3c(c(=O)n1C2)COC(=O)[C@@]3(CC)OC(=O)CN/C(Cc1ccc(OC)cc1)=N/S(=O)(=O)c1ccc(C)cc1 | 80.8 | 8.72 | 47 | 238 | 99.2
5 | CCc1c2c(nc3ccc(OC(=O)N4CCC(N5CCCCC5)CC4)cc13)-c1cc3c(c(=O)n1C2)COC(=O)[C@]3(O)CC [IRINOTECAN] |  |  | 7990 | 15600 | > 20000
6 | CC[C@@]1(OC(=O)CN/C(Cc2ccc(OC)cc2)=N/S(=O)(=O)c2ccc(C)cc2)C(=O)OCc2c1cc1n(c2=O)Cc2cc3cc(F)ccc3nc2-1 | 649 | 62.2 | 280 | 601 | 497
